The source of these data is ChEMBL document CHEMBL1130108, “Synthesis of nonhydrolyzable analogues of thiazole-4-carboxamide and benzamide adenine dinucleotide containing fluorine atom at the C2' of adenine nucleoside: induction of K562 differentiation and inosine monophosphate dehydrogenase inhibitory activity” (J Med Chem, 1997).

Where “and” joins values, the source holds several entries; their conditions need not be identical. Equal entries are not always repeated.

The nature of assay [1]: Percentage of benzidine positive cells is divided by the concentration used. The format is functional. Further details: unit not given here; call rule not given here. The method, boiled down:
(§1)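 K562 erythroleukemia cells incubated with analogue; differentiation scored as fraction of benzidine-positive cells; percent benzidine-positive cells normalized by dividing by the analogue concentration applied.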

Assay [2] concerns K562. As to the kind of experiment: The ability to induce differentiation in K562 cells was estimated by determining the fraction of benzidine positive cells converted following incubation with the compound. The format is functional, Homo sapiens. The method, boiled down: as §1
The test system of assay [3] is K562. Kind of assay: The concentration used to induce differentiation in K562 cells. The settings on record: Homo sapiens. The format is functional, cell-based. The method, boiled down: as §1
For assay [4], the target named is Inosine-5'-monophosphate dehydrogenase 2 (Homo sapiens, UniProt P12268). Kind of assay: The compound was assayed to determine the inhibitory activity against human Inosine-5'-monophosphate dehydrogenase 2.
Assay [5] deals with K562. As to the kind of experiment: Antiproliferative activity against K562 erythroid leukemic cells was determined. The format is functional, cell-based. The following applies: Homo sapiens.
In assay [6] the test system is K562. As to the kind of experiment: The concentration used. It counts as functional, cell-based. The following applies: Homo sapiens. The gist of the method:
as §1

In assay [7] the test system is K562. As to the kind of experiment: Antiproliferative activity against K562 erythroid leukemic cells was determined; NE=no effect. It counts as functional, cell-based, Homo sapiens.

Usually IC50 stands for the concentration that inhibits the measured activity by half. As to `NC(=O)c1csc([C@@H]2O[C@H](COP(=O)(O)OP(=O)(O)OC[C@@H]3O[C@H](n4cnc5c(N)ncnc54)[C@@H](O)[C@H]3F)[C@@H](O)[C@H]2O)n1`, the figures for the Concentration (in assay [1]; in the assay with K562 [3]) were 10.4 and 2.5 µM, respectively. Besides, the Positive cells in the assay with K562 [2] is recorded as 26%. Further, the IC50 in assay [4] was found to be 0.7 µM; with K562 [5], 3.2 µM.
Turning to `NC(=O)c1csc([C@H]2O[C@@H](COP(=O)(O)OP(=O)(O)OC[C@H]3O[C@@H](n4cnc5c(N)ncnc54)[C@H](O)[C@@H]3O)[C@H](O)[C@@H]2O)n1`, in the assay with K562 [2], the Positive cells is given as 70%. Also, in the assay with K562 [3], the Concentration was 15 µM. This compound showed an IC50 in the assay on K562 [5] of 3.7 µM.
`NC(=O)c1csc([C@@H]2O[C@H](COP(=O)(O)C(F)(F)P(=O)(O)OC[C@@H]3O[C@H](n4cnc5c(N)ncnc54)[C@@H](O)[C@H]3O)[C@@H](O)[C@H]2O)n1`: the Concentration is 3.4 in assay [1] and 14 µM with K562 [3]. In addition, in the assay on K562 [2], the Positive cells was 48%. Also, the IC50 in assay [4] is 0.3 µM; with K562 [5], 11 µM.
With `NC(=O)c1cccc([C@@H]2O[C@H](COP(=O)(O)CP(=O)(O)OC[C@@H]3O[C@H](n4cnc5c(N)ncnc54)[C@@H](O)[C@H]3O)[C@@H](O)[C@H]2O)c1`, the Concentration in assay [1] was 0.6 and 0.8; with K562 [3], 15 µM; in the assay on K562 [6], 60 µM. Besides, the IC50 in assay [4] is 0.8 µM; in the assay with K562 [5] it was 68 µM.
For `NC(=O)c1csc([C@@H]2O[C@H](COP(=O)(O)CP(=O)(O)OC[C@@H]3O[C@H](n4cnc5c(N)ncnc54)[C@@H](O)[C@H]3O)[C@@H](O)[C@H]2O)n1`, the Positive cells in the assay with K562 [2] is 35%. Further, the Concentration with K562 [3] was 14.3 µM. The IC50 in assay [4] was found to be 0.11 µM; with K562 [5], 18 µM.
As for `NC(=O)c1cccc([C@@H]2O[C@H](COP(=O)(O)CP(=O)(O)OC[C@@H]3O[C@H](n4cnc5c(N)ncnc54)[C@H](F)[C@H]3O)[C@@H](O)[C@H]2O)c1`, the Concentration in assay [1] turned out to be 0.1; in the assay with K562 [3], 75 µM. In addition, the Positive cells with K562 [2] is on record as 9%. Besides, the IC50 entry is “Not Active” in the assay with K562 [7] and 175 µM in assay [4].
For the compound `NC(=O)c1csc([C@@H]2O[C@H](COP(=O)(O)C(F)(F)P(=O)(O)OC[C@@H]3O[C@H](n4cnc5c(N)ncnc54)[C@H](F)[C@H]3O)[C@@H](O)[C@H]2O)n1`, the figures for the Concentration (in assay [1]; with K562 [3]) were 3.1 and 13 µM, respectively. In addition, in the assay with K562 [2], the Positive cells is on record as 40%. For the same compound, the IC50 in assay [4] came to 0.8 µM; in the assay on K562 [5], 13 µM.
Take `NC(=O)c1csc([C@@H]2O[C@H](CO)[C@@H](O)[C@H]2O)n1` [TIAZOFURIN]: the Positive cells in the assay on K562 [2] is 80%. Moreover, in the assay on K562 [3], the Concentration amounted to 15 µM. For the same compound, in the assay on K562 [5], the IC50 stood at 3 µM.
Take `NC(=O)c1csc([C@@H]2O[C@H](COP(=O)(O)OP(=O)(O)OC[C@@H]3O[C@H](n4cnc5c(N)ncnc54)[C@@H](F)[C@H]3O)[C@@H](O)[C@H]2O)n1`: the Concentration came out at 10.4 in assay [1] and 13 µM in the assay on K562 [3]. Besides, in the assay with K562 [2], the Positive cells is recorded as 56%. Moreover, the IC50 in assay [4] stood at 2.6 µM; with K562 [5], 3.8 µM.
Regarding `NC(=O)c1csc([C@@H]2O[C@H](COP(=O)(O)CP(=O)(O)OC[C@@H]3O[C@H](n4cnc5c(N)ncnc54)[C@H](F)[C@H]3O)[C@@H](O)[C@H]2O)n1`, the values for the Concentration (in assay [1]; in the assay on K562 [3]) were 0.7 and 14 µM, respectively. Also, the Positive cells with K562 [2] is reported as 9.5%. In addition, the results for the IC50 (in assay [4]; with K562 [5]) were 6 µM and 70 µM, respectively.
